This is an account of results in publication PMC9052103 (RSC Advances, 2020).

Type in all cases: cell-based
Test [1] has as its system E. coli ATCC 25922. In words: MIC, 96-well microtiter broth dilution. The note with it: Escherichia coli, ATCC25922, read-out: MIC E. coli ATCC 25922. Background: Broth dilution looks for growth in wells or tubes with falling amounts of substance.
Test [2] has as its system S. aureus ATCC BAA-1747. In words: MIC, 96-well microtiter broth dilution. The note with it: Staphylococcus aureus, ATCCBAA1747|MRSA, read-out: MIC S. aureus ATCC BAA-1747.
For test [3], the system named is E. coli ATCC 8739. In words: MIC, 96-well microtiter broth dilution. The settings on record: Escherichia coli, ATCC8739, read-out: MIC E. coli ATCC 8739.
Test [4] deals with S. aureus ATCC BAA-1720. In words: MIC, 96-well microtiter broth dilution. The settings on record: Staphylococcus aureus, ATCCBAA1720|MRSA, read-out: MIC S. aureus ATCC BAA-1720.
The subject of test [5] is E. faecalis ATCC 29212. In words: MIC, 96-well microtiter broth dilution. The note with it: Enterococcus faecalis, ATCC29212, read-out: MIC E. faecalis ATCC 29212.
Test [6] concerns S. epidermidis ATCC 12228. In words: MIC, 96-well microtiter broth dilution. The settings on record: Staphylococcus epidermidis, ATCC12228, read-out: MIC S. epidermidis ATCC 12228.
In test [7] the test system is S. aureus ATCC BAA-41. In words: MIC, 96-well microtiter broth dilution. The settings on record: Staphylococcus aureus, ATCCBAA41|MRSA, read-out: MIC S. aureus ATCC BAA-41.
In test [8] the test system is E. faecium ATCC 49624. In words: MIC, 96-well microtiter broth dilution. The settings on record: Enterococcus faecium, ATCC49624, read-out: MIC E. faecium ATCC 49624.
The subject of test [9] is S. aureus ATCC 29213. In words: MIC, 96-well microtiter broth dilution. The settings on record: Staphylococcus aureus, ATCC29213, read-out: MIC S. aureus ATCC 29213.
Test [10] relates to S. aureus ATCC 43300. In words: MIC, 96-well microtiter broth dilution. The settings on record: Staphylococcus aureus, ATCC43300|MRSA, read-out: MIC S. aureus ATCC 43300.
The test system of test [11] is E. faecium ATCC 700221. As to the kind of experiment: MIC, 96-well microtiter broth dilution. The note with it: Enterococcus faecium, ATCC700221, read-out: MIC E. faecium ATCC 700221.
Test [12] deals with E. coli ATCC BAA-2469. As to the kind of experiment: MIC, 96-well microtiter broth dilution.
For test [13], the system named is S. aureus ATCC 29213. As to the kind of experiment: In vitro drug resistance development, serial passage. Put shortly: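 Serial passage against S. aureus ATCC 29213: culture from the 0.5 × MIC well of the prior MIC plate diluted to 5 × 10^5 CFU mL−1 and exposed to a range of test compound concentrations. MIC read after 24 h at 37 °C. Cycle repeated 35 times. Ciprofloxacin, vancomycin and rifampin passaged in parallel.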

Each structure is given as a SMILES string. Converted amounts (≈) assume the structure as drawn.

Turning to `Cc1cc(/C=C2\Sc3ccccc3N2CCCN2CCCCC2)c2ccccc2[n+]1C.[I-]` [Compound 4a3, (Z)-1,2-Dimethyl-4-((3-(3-(piperidin-1-yl)propyl)benzo[d]thiazol-2(3H)-ylidene)methyl)quinolin-1-ium iodide], the MIC – broadly, the lowest concentration that inhibits growth of the organism – turned out to be 4 µg/mL in test [1]; 32 µg/mL in [2]; 4 µg/mL in test [3]; 32 µg/mL in test [4]; 64 µg/mL in [5]; 8 µg/mL in test [6]. Besides, the MIC in test [7] was determined as 8 µg/mL; in test [8], 32 µg/mL; in test [9], 32 µg/mL; in test [10], 32 µg/mL; in test [11], 32 µg/mL.

For the compound `C[n+]1ccc(/C=C2\Sc3ccccc3N2CCCN2CCCCC2)c2ccccc21.[I-]` [Compound 4b3, (Z)-1-Methyl-4-((3-(3-(piperidin-1-yl)propyl)benzo[d]thiazol-2(3H)-ylidene)methyl)quinolin-1-ium iodide], the MIC in [1] is 2 µg/mL; in test [2], 8 µg/mL; in [3], 4 µg/mL; in test [4], 16 µg/mL; in [5], over 64 µg/mL; in test [6], 2 µg/mL. Also, the MIC in [7] was found to be 4 µg/mL; in [8] it was 32 µg/mL; in test [9] it was 32 µg/mL; in test [10] it was 8 µg/mL; in test [11], 32 µg/mL.

Turning to `C[n+]1c(/C=C/c2c[nH]c3ccccc23)cc(/C=C2\Sc3ccccc3N2CCCN2CCOCC2)c2ccccc21.[I-]` [Compound 4c1, 2-((E)-2-(1H-Indol-3-yl)vinyl)-1-methyl-4-((Z)-(3-(3-morpholinopropyl)benzo[d]thiazol-2(3H)-ylidene)methyl)quinolin-1-ium iodide], the MIC in test [1] was 8 µg/mL; in [2], 16 µg/mL; in test [3], 64 µg/mL; in [4], 16 µg/mL; in test [5] it was 16 µg/mL; in test [6] it was 2 µg/mL. The MIC in test [7] was determined as 16 µg/mL; in [8] it was 16 µg/mL; in test [9] it was 16 µg/mL; in [10], 16 µg/mL; in [11], 8 µg/mL.

Take `C[n+]1c(/C=C/c2ccc(O)cc2)cc(/C=C2\Sc3ccccc3N2CCCN2CCOCC2)c2ccccc21.[I-]` [Compound 4c2, 2-((E)-4-Hydroxystyryl)-1-methyl-4-((Z)-(3-(3-morpholinopropyl)benzo[d]thiazol-2(3H)-ylidene)methyl)quinolin-1-ium iodide]: the MIC is 4 µg/mL in [1]; 16 µg/mL in [2]; 32 µg/mL in test [3]; 32 µg/mL in [4]; 16 µg/mL in [5]; 4 µg/mL in test [6]. Moreover, the MIC in test [7] was found to be 8 µg/mL; in [8], 8 µg/mL; in test [9], 16 µg/mL; in test [10], 16 µg/mL; in test [11] it was 4 µg/mL.

For `C[n+]1c(/C=C/c2c[nH]c3ccccc23)cc(/C=C2\Sc3ccccc3N2CCCN2CCCC2)c2ccccc21.[I-]` [Compound 4d1, 2-((E)-2-(1H-Indol-3-yl)vinyl)-1-methyl-4-((Z)-(3-(3-(pyrrolidin-1-yl)propyl)benzo[d]thiazol-2(3H)-ylidene)methyl)quinolin-1-ium iodide], the MIC is 4 µg/mL in test [1]; 8 µg/mL in [2]; 16 µg/mL in test [3]; 8 µg/mL in [4]; 32 µg/mL in [5]; 2 µg/mL in test [6]. In addition, the MIC was 4 µg/mL in test [7]; 8 µg/mL in [8]; 16 µg/mL in test [9]; 8 µg/mL in test [10]; 16 µg/mL in test [11].

Consider `C[n+]1c(/C=C/c2ccc(O)cc2)cc(/C=C2\Sc3ccccc3N2CCCN2CCCC2)c2ccccc21.[I-]` [Compound 4d2, 2-((E)-4-Hydroxystyryl)-1-methyl-4-((Z)-(3-(3-(pyrrolidin-1-yl)propyl)benzo[d]thiazol-2(3H)-ylidene)methyl)quinolin-1-ium iodide], for which the MIC in test [1] worked out at 32 µg/mL; in test [2], 32 µg/mL; in [3] it was 32 µg/mL; in test [4], 32 µg/mL; in [5], 64 µg/mL; in test [6], 16 µg/mL. Further, the MIC in [7], in test [8], in test [9], in [10] and in test [11] was 32 µg/mL each time.

On to `CSc1ccc(/C=C/c2cc(/C=C3\Sc4ccccc4N3CCCN3CCCC3)c3ccccc3[n+]2C)cc1.[I-]` [Compound 4d3, 1-Methyl-2-((E)-4-(methylthio)styryl)-4-((Z)-(3-(3-(pyrrolidin-1-yl)propyl)benzo[d]thiazol-2(3H)-ylidene)methyl)quinolin-1-ium iodide], for which the MIC in test [2] is 32 µg/mL; in test [3], 32 µg/mL; in test [4] it was 32 µg/mL; in test [5], 64 µg/mL; in test [6], 16 µg/mL; in [7], 32 µg/mL. Moreover, the MIC in test [8] came out at 64 µg/mL; in test [9] it was 16 µg/mL; in test [10], 32 µg/mL; in test [11] it was 32 µg/mL.

For `CC1(C)S[C@@H]2[C@H](NC(=O)[C@H](N)c3ccccc3)C(=O)N2[C@H]1C(=O)O` [amp, ampicillin, reference compound], the MIC in test [1] was 1 µg/mL (≈ 2.86 µM); in test [2], over 64 µg/mL; in test [3], 2 µg/mL (≈ 5.72 µM); in test [4] it was over 64 µg/mL; in test [5] it was 0.5 µg/mL (≈ 1.43 µM); in [6], over 64 µg/mL. Further, the MIC is over 64 µg/mL in [7]; 0.25 µg/mL (≈ 0.715 µM) in [8]; over 64 µg/mL in test [9]; over 64 µg/mL in test [10]; over 64 µg/mL in [11]. Also, the “MIC against antibiotics resistant E. coli mutant NDM-1 strain” value in [12] is over 64 µg/mL.

As to `O=C(O)c1cn(C2CC2)c2cc(N3CCNCC3)c(F)cc2c1=O` [ciprofloxacin], the “Increase of MIC after 35 passages” value in [13] is listed as 32 fold.

Consider `COc1cccc(OC)c1C(=O)N[C@@H]1C(=O)N2[C@@H]1SC(C)(C)[C@@H]2C(=O)O` [meth, methicillin, reference compound], for which the MIC in test [1] was 2 µg/mL (≈ 5.26 µM); in [2], 256 µg/mL (≈ 673 µM); in test [3], over 64 µg/mL; in [4] it was 1020 µg/mL (≈ 2690 µM); in [5], 1 µg/mL (≈ 2.63 µM); in test [6] it was 0.5 µg/mL (≈ 1.31 µM). In addition, the MIC in test [7] amounted to 1020 µg/mL (≈ 2690 µM); in test [8] it was 4 µg/mL (≈ 10.5 µM); in [9], 0.5 µg/mL (≈ 1.31 µM); in test [10], 512 µg/mL (≈ 1350 µM); in test [11], 1.5 µg/mL (≈ 3.94 µM). Further, in test [12], the “MIC against antibiotics resistant E. coli mutant NDM-1 strain” value was over 64 µg/mL.

In the case of `CO[C@H]1/C=C/O[C@@]2(C)Oc3c(C)c(O)c4c(O)c(c(/C=N/N5CCN(C)CC5)c(O)c4c3C2=O)NC(=O)/C(C)=C\C=C\[C@H](C)[C@H](O)[C@@H](C)[C@@H](O)[C@@H](C)[C@H](OC(C)=O)[C@@H]1C` [rif, rifampin, reference compound], the MIC in test [1] was 4 µg/mL (≈ 4.86 µM); in [2], under 0.125 µg/mL; in test [3], 8 µg/mL (≈ 9.72 µM); in test [4], under 0.125 µg/mL; in [5] it was 0.5 µg/mL (≈ 0.608 µM); in test [6] it was 1 µg/mL (≈ 1.22 µM). Further, the MIC in test [7] was under 0.125 µg/mL; in test [8], under 0.125 µg/mL; in test [9] it was 0.5 µg/mL (≈ 0.608 µM); in [10] it was under 0.125 µg/mL; in test [11] it was under 0.125 µg/mL. Besides, in [13], the “Increase of MIC after 35 passages” value worked out at 8192 fold. In test [12], the “MIC against antibiotics resistant E. coli mutant NDM-1 strain” value was over 64 µg/mL.

Consider `CN[C@H](CC(C)C)C(=O)N[C@H]1C(=O)N[C@@H](CC(N)=O)C(=O)N[C@H]2C(=O)N[C@H]3C(=O)N[C@H](C(=O)N[C@H](C(=O)O)c4cc(O)cc(O)c4-c4cc3ccc4O)[C@H](O)c3ccc(c(Cl)c3)Oc3cc2cc(c3O[C@@H]2O[C@H](CO)[C@@H](O)[C@H](O)[C@H]2O[C@H]2C[C@](C)(N)[C@H](O)[C@H](C)O2)Oc2ccc(cc2Cl)[C@H]1O` [van, vancomycin, reference compound], for which the MIC in test [1] is over 64 µg/mL; in test [2], 1 µg/mL (≈ 0.69 µM); in test [3] it was over 64 µg/mL; in [4], 0.5 µg/mL (≈ 0.345 µM); in [5], 2 µg/mL (≈ 1.38 µM); in test [6] it was over 64 µg/mL. Further, the MIC was determined as 2 µg/mL (≈ 1.38 µM) in test [7]; 0.5 µg/mL (≈ 0.345 µM) in [8]; 2 µg/mL (≈ 1.38 µM) in test [9]; 2 µg/mL (≈ 1.38 µM) in test [10]; 1020 µg/mL (≈ 707 µM) in test [11]. For the same compound, the “Increase of MIC after 35 passages” value in [13] turned out to be 512 fold. The “MIC against antibiotics resistant E. coli mutant NDM-1 strain” value in test [12] was over 64 µg/mL.
